Measurements as given in ChEMBL document CHEMBL1250434, “A novel achiral seco-cyclopropylpyrido[e]indolone (CPyI) analog of CC-1065 and the duocarmycins: synthesis, DNA interactions, in vivo anticancer and anti-parasitic evaluation” (Bioorg Med Chem, 2010).

Key:
[1] = system: HCT-15; assay: Cytotoxicity against human HCT15 cells after 48 hrs by sulforhodamine B assay; format: functional; conditions: HCT-15, 48 h, read-out: pLC50 (the source's name) (converted)
Outline: (§1)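 NCI human cancer cell line panel. Continuous 48 h drug exposure, viability by sulforhodamine B. GI50, TGI and LC50 derived from dose–response curves.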

[2] = system: Leishmania mexicana; assay: Antimicrobial activity against promastigotes of Leishmania mexicana assessed as inhibition of cell proliferation after 72 hrs by alamar blue assay; format: functional, organism-based
Outline: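 Promastigotes at 5 × 10^4 cells/well in DME-L medium with 10% heat-inactivated FBS, hemin, xanthine and penicillin-streptomycin. Exposed to 0.03 nM to 64 µM compound for 72 h at 26 °C. Alamar blue added, incubated 15 h, dye reduction read by fluorescence ex 530/em 590 nm.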

[3] = system: DU-145; assay: Cytotoxicity against human DU145 cells after 48 hrs by sulforhodamine B assay; format: functional; conditions: DU-145, 48 h, read-out: pLC50 (the source's name) (converted); outline: as §1
[4] = system: Mus musculus; assay: Toxicity in mouse B16F0 cells xenografted C57/BL/6J mouse assessed as reduction of body weight at 10 mg/kg, ip administered on day 1, 5, and 9 measured after 21 days; format: organism-based; parameters: dose 10 mg/kg, route intraperitoneal; conditions: in vivo, 504 h
Outline: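 Female C57/BL/6J mice, 5–7 weeks old, 8 per group, carrying sc B16-F0 flank tumours implanted day 0. Dosed 10 mg/kg ip in 1:2 PET/5% glucose on days 1, 5 and 9; vehicle-treated controls on the same schedule. Body weights recorded every other day.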

[5] = system: BT-549; assay: Cytotoxicity against human BT549 cells after 48 hrs by sulforhodamine B assay; format: functional; conditions: BT-549, 48 h, read-out: pLC50 (the source's name) (converted); outline: as §1
[6] = Cytotoxicity against human Hs 578T cells after 48 hrs by sulforhodamine B assay; format: functional; conditions: read-out: pLC50 (the source's name) (converted); outline: as §1
[7] = Antitumor activity against mouse B16F0 cells xenografted in C57/BL/6J mouse assessed as […] at 10 mg/kg, ip administered on day 1, 5, and 9 measured after 16 days; format: functional; conditions: route intraperitoneal
Outline: (§2)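 Female C57/BL/6J mice, 5–7 weeks old, 8 per group. Given 200,000 cultured B16-F0 cells (PBS-washed, not mouse-passaged) sc in the left flank on day 0. Dosed 10 mg/kg ip in 1:2 PET/5% glucose on days 1, 5 and 9; controls received vehicle. Tumours measured by caliper about every other day. Volume = length × width². Measurements stopped when 50% of the group had died.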

[8] = system: PC-3; assay: Cytotoxicity against human PC3 cells after 48 hrs by sulforhodamine B assay; format: functional; conditions: PC-3, 48 h, read-out: pLC50 (the source's name) (converted); outline: as §1
[9] = system: OVCAR-3; assay: Cytotoxicity against human OVCAR-3 cells after 48 hrs by sulforhodamine B assay; format: functional; conditions: OVCAR-3, 48 h, read-out: pLC50 (the source's name) (converted); outline: as §1
[10] = system: OVCAR-4; assay: Cytotoxicity against human OVCAR4 cells after 48 hrs by sulforhodamine B assay; format: functional; conditions: OVCAR-4, 48 h, read-out: pLC50 (the source's name) (converted); outline: as §1
[11] = system: SK-MEL-28; assay: Cytotoxicity against human SK-MEL-28 cells after 48 hrs by sulforhodamine B assay; format: functional; conditions: SK-MEL-28, 48 h, read-out: pLC50 (the source's name) (converted); outline: as §1
[12] = system: CAKI-1; assay: Cytotoxicity against human Caki1 cells after 48 hrs by sulforhodamine B assay; format: functional; conditions: CAKI-1, 48 h, read-out: pLC50 (the source's name) (converted); outline: as §1
[13] = system: 786-0; assay: Cytotoxicity against human 786-0 cells after 48 hrs by sulforhodamine B assay; format: functional; conditions: 786-0, 48 h, read-out: pLC50 (the source's name) (converted); outline: as §1
[14] = system: NCI-H460; assay: Cytotoxicity against human NCI-H460 cells after 48 hrs by sulforhodamine B assay; format: functional; conditions: NCI-H460, 48 h, read-out: pLC50 (the source's name) (converted); outline: as §1
[15] = Antitumor activity against mouse B16F0 cells xenografted in C57/BL/6J mouse assessed as […] at 10 mg/kg, ip administered on day 1, 5, and 9 measured after 21 days; format: functional; conditions: route intraperitoneal; outline: as §2
[16] = system: HOP-62; assay: Cytotoxicity against human HOP62 cells after 48 hrs by sulforhodamine B assay; format: functional; conditions: HOP-62, 48 h, read-out: pLC50 (the source's name) (converted); outline: as §1
[17] = system: UACC-62; assay: Cytotoxicity against human UACC62 cells after 48 hrs by sulforhodamine B assay; format: functional; conditions: UACC-62, 48 h, read-out: pLC50 (the source's name) (converted); outline: as §1
[18] = system: A549; assay: Cytotoxicity against human A549 cells after 48 hrs by sulforhodamine B assay; format: functional; conditions: A549, 48 h, read-out: pLC50 (the source's name) (converted); outline: as §1
[19] = system: SK-MEL-2; assay: Cytotoxicity against human SK-MEL-2 cells after 48 hrs by sulforhodamine B assay; format: functional; conditions: SK-MEL-2, 48 h, read-out: pLC50 (the source's name) (converted); outline: as §1
[20] = system: NCI-H23; assay: Cytotoxicity against human NCI-H23 cells after 48 hrs by sulforhodamine B assay; format: functional; conditions: NCI-H23, 48 h, read-out: pLC50 (the source's name) (converted); outline: as §1
[21] = system: SF-295; assay: Cytotoxicity against human SF295 cells after 48 hrs by sulforhodamine B assay; format: functional; conditions: SF-295, 48 h, read-out: pLC50 (the source's name) (converted); outline: as §1
[22] = system: M14; assay: Cytotoxicity against human M14 cells after 48 hrs by sulforhodamine B assay; format: functional; conditions: M14, 48 h, read-out: pLC50 (the source's name) (converted); outline: as §1
[23] = system: T47D; assay: Cytotoxicity against human T47D cells after 48 hrs by sulforhodamine B assay; format: functional; conditions: read-out: pLC50 (the source's name) (converted); outline: as §1
[24] = system: UO-31; assay: Cytotoxicity against human UO31 cells after 48 hrs by sulforhodamine B assay; format: functional; conditions: UO-31, 48 h, read-out: pLC50 (the source's name) (converted); outline: as §1

With `COc1cc2cc(C(=O)Nc3cc(O)c4ncc(C)cc4c3CCCl)[nH]c2c(OC)c1OC` the CC50 [1] was > 100 µM, the IC50 [2] was 0.119 µM and the CC50 [3] was 2.19 µM. For the same compound, the Activity [4] was “Non-toxic”, the CC50 [5] was > 100 µM and the CC50 [6] was > 100 µM. The Activity [7] was 1700 mm3, the CC50 [8] was 11.5 µM and the CC50 [9] was 2.63 µM. For the same compound, the CC50 [10] was 6.03 µM, the CC50 [11] was > 100 µM and the CC50 [12] was 1.55 µM. For the same compound, the CC50 [13] was 0.135 µM, the CC50 [14] was 81.3 µM and the Activity [15] was 2000 mm3. For the same compound, the CC50 [16] was < 0.01 µM, the CC50 [17] was < 0.01 µM and the CC50 [18] was > 100 µM. For the same compound, the CC50 [19] was > 100 µM, the CC50 [20] was < 0.01 µM and the CC50 [21] was 20.9 µM. The CC50 [22] was < 0.01 µM, the CC50 [23] was > 100 µM and the CC50 [24] was > 100 µM.
